Reference: ChEMBL document CHEMBL1128557, “Synthesis, antitumor activity, and chemical properties of silaplatin and related platinum (II) and platinum (IV) complexes derived from beta-silyl amines” (J Med Chem, 1995)

Tests used:
[1] = test system: Tumor Cell line; assay: Evaluated in vitro for the log10 molecular concentration that caused […] tumor growth of 60 human tumor cell lines.; type: functional, cell-based
Method in brief: (§1)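 Cells preincubated 24 h, then exposed to the agent at five 10-fold dilutions (0.01–100 μM for the platinum complexes) for 48 h. Cells fixed in situ and stained; solubilized stain read spectrophotometrically. Panel of leukemia, non-small-cell lung, ovarian and renal lines. Log GI50 or TGI taken per cell line in one experiment, then averaged across lines.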

[2] = test system: Tumor Cell line; assay: Evaluated in vitro for the log10 molecular concentration that caused 50 % inhibition of tumor growth of 60 human tumor cell lines; type: functional, cell-based; method in brief: as §1
[3] = test system: Tumor Cell line; assay: The compound was evaluated in vitro for the log10 molecular concentration that caused 50 % of 60 human tumor cell line kills; type: ADME, cell-based
Method in brief: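 Human tumor cell lines (leukemia, non-small-cell lung, ovarian, renal) were preincubated 24 h. Platinum complexes were then added as five 10-fold dilutions, 0.01–100 μM, for 48 h, followed by in situ fixation and staining, with solubilized stain read spectrophotometrically. Log LC50 (50% cell kill) was averaged across cell lines within one experiment.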

GI50 [2] [µM] | Substance | TGI [1] [µM] | Log LC50 [3]
6.17 | [Bis(aminomethyl)ethylmethylsilane]tetrachloroplatinum(IV) | 39.8 | 
 | [Bis(aminomethyl)pentamethylenesilane]dichloropaltinum(II) [listing 1 of 2 here] |  | > -4.01
11.7 | [Bis(aminomethyl)pentamethylenesilane]dichloropaltinum(II) [listing 2 of 2 here] | 67.6 | 
 | [Bis(aminomethyl)pentamethylenesilane]tetrachloropaltinum(IV) [listing 1 of 2 here] |  | > -4.01
4.17 | [Bis(aminomethyl)pentamethylenesilane]tetrachloropaltinum(IV) [listing 2 of 2 here] | 50.1 | 
 | [Bis(aminomethyl)tetramethylenesilane]dichloropaltinum(II) [listing 1 of 2 here] |  | > -4
25.7 | [Bis(aminomethyl)tetramethylenesilane]dichloropaltinum(II) [listing 2 of 2 here] | 89.1 | 
 | [Bis(aminomethyl)tetramethylenesilane]tetrachloropaltinum(IV) [listing 1 of 2 here] |  | > -4
4.47 | [Bis(aminomethyl)tetramethylenesilane]tetrachloropaltinum(IV) [listing 2 of 2 here] | 49 | 
 | cis-Bis[[(trimethylsilyl)methyl]amino]tetrachloroplatinum(IV) [listing 1 of 2 here] |  | > -4.06
5.89 | cis-Bis[[(trimethylsilyl)methyl]amino]tetrachloroplatinum(IV) [listing 2 of 2 here] | 22.9 | 
